Source: PubChem
TRPC4 act – activators of mouse TRPC4 channel, primary screen, Fluo4 calcium, HEK293 TRPC4beta/mu-opioid cells; Short transient receptor potential channel 4 (Mus musculus), Q9QUQ5; Fluo4 calcium fluorescence; hits give high values; B-score at 10 µM; actives 0.49% (n = 310,000);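 active = B-score above 5 SD of library B-scores, and initial fluorescence ratio not above library mean plus 5 SD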;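 note: positive B-score marks a calcium rise read as TRPC4 activation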
Target sequence (Q9QUQ5 whole entry, looked up): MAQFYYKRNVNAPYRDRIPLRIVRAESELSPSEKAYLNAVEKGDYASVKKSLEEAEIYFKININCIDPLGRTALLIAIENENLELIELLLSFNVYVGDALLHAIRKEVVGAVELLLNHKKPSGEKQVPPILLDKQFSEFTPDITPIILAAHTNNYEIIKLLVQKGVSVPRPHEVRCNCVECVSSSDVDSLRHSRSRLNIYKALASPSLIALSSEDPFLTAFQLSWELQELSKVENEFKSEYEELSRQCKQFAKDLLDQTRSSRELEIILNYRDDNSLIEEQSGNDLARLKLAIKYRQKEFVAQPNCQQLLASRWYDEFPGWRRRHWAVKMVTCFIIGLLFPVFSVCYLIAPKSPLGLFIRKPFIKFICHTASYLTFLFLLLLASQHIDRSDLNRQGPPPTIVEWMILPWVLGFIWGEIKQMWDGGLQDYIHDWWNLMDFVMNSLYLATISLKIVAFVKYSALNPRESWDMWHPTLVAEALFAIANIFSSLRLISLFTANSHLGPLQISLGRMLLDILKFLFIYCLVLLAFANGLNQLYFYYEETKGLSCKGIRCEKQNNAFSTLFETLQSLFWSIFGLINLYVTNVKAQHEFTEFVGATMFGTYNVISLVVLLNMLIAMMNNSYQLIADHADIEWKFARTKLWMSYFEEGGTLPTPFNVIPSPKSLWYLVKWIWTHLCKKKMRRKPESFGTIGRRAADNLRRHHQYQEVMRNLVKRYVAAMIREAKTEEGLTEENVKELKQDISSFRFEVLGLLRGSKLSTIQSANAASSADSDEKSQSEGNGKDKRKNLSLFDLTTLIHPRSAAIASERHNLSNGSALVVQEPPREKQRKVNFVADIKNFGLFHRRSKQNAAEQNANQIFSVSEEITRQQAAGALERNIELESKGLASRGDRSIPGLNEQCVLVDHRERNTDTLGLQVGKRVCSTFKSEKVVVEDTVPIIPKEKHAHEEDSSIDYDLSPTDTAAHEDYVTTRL
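Material: TRPC4beta and mu-opioid receptor HEK293 stable cells | Incubation: 45 min room-temperature Fluo4 loading, 110 s read | Detection: Kinetic Fluo4 calcium fluorescence | Measure: Integrated baseline-normalised fluorescence ratio, converted to per-well B score | Benchmarks: Low control buffer alone, high control maximal DAMGO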
TRPC6 inhibitor – mouse TRPC6 channel inhibitors, primary screen, cell-based, HEK293, membrane potential dye | Short transient receptor potential channel 6 (Mus musculus), Q61143 | ACh-evoked depolarization; hits give low values | B-score at 10 µM | actives 1.1% (n = 310,000) | AID 2553, 2010;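 active = B-score under library mean minus 3 SD, initial fluorescence not abnormally high, positive integrated signal ratio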;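 note: B-score derived from integrated fluorescence ratio over the kinetic read; more negative B-score means stronger inhibition of depolarization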
TRPC6 activator – mouse TRPC6 channel activators, primary screen, cell-based, HEK293, membrane potential dye; Short transient receptor potential channel 6 (Mus musculus), Q61143; HEK293-TRPC6 membrane potential dye fluorescence; hits give high values; B-score at 10 µM; actives 0.13% (n = 310,000); AID 2550, 2010;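 active = B-score of the integrated fluorescence ratio above library mean plus 3 SD, and starting fluorescence ratio within library mean plus 5 SD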;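 note: higher score means more depolarization so channel activation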
TRPC4 inh – inhibitors of mouse TRPC4 channel, primary screen, Fluo4 calcium, HEK293 TRPC4beta/mu-opioid cells; DAMGO-evoked Fluo4 calcium flux; hits give low values; B-score at 10 µM; AID 2247, 2010; actives 0.39% (n = 300,000);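 active = B-score over 3 SD under the library average, no early fluorescence shift, positive overall ratio signal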
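System: stable TRPC4beta/mu-opioid receptor HEK293 cells; Dosing: single-point compound dosing; Measured by: Fluo4 Ca2+ flux fluorescence; Read-out basis: per-well B score of integrated baseline-normalized Fluo4 ratio.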
TRPC4 PAM – positive allosteric modulators of TRPC4, primary screen, cell-based, mouse TRPC4beta, HEK293 mu-opioid, Fluo-4 calcium; Short transient receptor potential channel 4 (Mus musculus), Q9QUQ5; DAMGO EC20, Fluo-4 Ca2+ flux; hits give high values; B-score at 10 µM; actives 0.42% (n = 310,000); AID 2227, 2009;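 active = B-score of calcium response area above 5 SD of library B-scores, with initial fluorescence ratio within 5 SD of library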
TRPC4 sel inh 2 – second check of whether TRPC6 inhibitors also affect mouse TRPC4; shares compounds with TRPC6 inhibitor; HEK293 TRPC4/MOR, membrane potential dye fluorescence; channel activated by saturating DAMGO dose; inhibition, % at 10 µM; actives 42% (n = 920); AID 2776;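 active = compounds whose fluorescence signal differed from control wells by over 3 SD, either direction, in both duplicate plates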
TRPC4 spec – mouse TRPC4 modulation by TRPC6 hits, confirmation, selectivity assay for TRPC6 inhibitor project, cell-based, HEK293 TRPC4/mu-opioid, membrane potential dye | shares compounds with TRPC6 inhibitor | membrane potential fluorescence | activity change, negative = inhibition, % at 10 µM | actives 61% (n = 920) | AID 2777, 2010;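 active = rise or fall in signal beyond 3 SD of buffer-only wells in both replicate plates, either sign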;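 note: integrated kinetic ratio of fluorescence range over baseline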
HEK293 MPD ctr 2-1 – nonspecific membrane potential effects, parental HEK293, confirmation, counter-screen for TRPC6 inhibitor project, cell-based, second counter screen | shares compounds with TRPC6 inhibitor | parental HEK293 membrane potential dye fluorescence; maximal acetylcholine challenge after compound addition | signal change vs control, % at 10 µM | actives 31% (n = 920) | AID 2779, 2010;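 active = membrane potential signal moving either way by over 3 SD of the maximum-effect control, in both duplicate plates, meaning non-specific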
HEK293 MPD ctr-1 – membrane potential modulation in parental HEK293, confirmation, counter-screen for TRPC6 inhibitor project, cell-based; shares compounds with TRPC6 inhibitor; parental HEK293 membrane potential dye fluorescence; membrane potential signal change, % at 10 µM; AID 2780, 2010; actives 60% (n = 920);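 active = membrane potential signal shifting up or down by more than 3 SD of buffer-only wells, on both duplicate plates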
HEK293 MPD ctr-2 – parental HEK293 membrane potential modulation, confirmation, counter-screen for TRPC6 modulator project, cell-based. membrane potential dye fluorescence. actives 51% (n = 2,400). membrane potential signal change, % at 10 µM. shares compounds with TRPC6 inhibitor. AID 488924, 2010;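 active = membrane potential signal moves up or down beyond 5 SD from buffer-only wells, on both duplicate plates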
HEK293 MPD ctr 2-2 – second check of TRPC6 modulator effects in parental HEK293 cells | membrane potential dye fluorescence; after compound, maximal acetylcholine stimulation | actives 14% (n = 2,400) | shares compounds with TRPC6 inhibitor | inhibition, % at 10 µM | AID 488926;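 active = membrane potential signal drops by more than 5 SD from the mean control signal, in both duplicate plates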
TRPC4 ctr mod – TRPC4 modulation by TRPC6 hit compounds, confirmation, selectivity assay for TRPC6 modulator project, cell-based, HEK293 TRPC4/mu-opioid, membrane potential dye, mouse; AID 488927, 2010; membrane potential fluorescence; actives 69% (n = 2,400); percent change from control (negative = decrease, positive = increase), % at 10 µM; shares compounds with TRPC6 inhibitor;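 active = membrane potential signal moved up or down beyond 5 SD of buffer control wells, in both duplicate plates, actives on both sides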
TRPC4/MOR inh 2 – second check of whether TRPC6 modulators also affect mouse TRPC4 | shares compounds with TRPC6 inhibitor | AID 488928 | HEK293 TRPC4/mu-opioid, membrane potential dye fluorescence; stimulated with maximal-effect DAMGO | inhibition, % at 10 µM | actives 55% (n = 2,400);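 active = drop in membrane potential signal beyond 5 SD of the control wells in both duplicate plates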;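 note: TRPC4 counter screen for TRPC6 hits run under conditions tuned for TRPC6 not TRPC4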
TRPC6 block conf – mouse TRPC6 channel inhibitors, confirmation, HEK293 cells, membrane potential dye, duplicate; inhibition, % at 10 µM; shares compounds with TRPC6 inhibitor; actives 43% (n = 3,300); AID 488960, 2010; ACh-evoked depolarization;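 active = fluorescence ratio falls more than 5 SD below the full-stimulation control mean, in both duplicate runs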;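 note: integrated fluorescence ratio of peak minus minimum over baseline after agonist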
TRPC6 act conf – mouse TRPC6 channel activators, confirmation, HEK293 cells, membrane potential dye, duplicate; activation, % at 10 µM; shares compounds with TRPC6 inhibitor; HEK293-TRPC6 membrane potential dye fluorescence, FDSS; actives 11% (n = 2,800);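 active = ratio signal rise beyond 5 SD above unstimulated control wells' mean, seen in both duplicate runs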
Each line names hits and unclear results; the compound was inactive in the other large screens (follow-up assays come after a bar, where shown). Only some compounds are listed: those with a hit (about 2.3% of all), similar ones and a draw of the others.

Cc1cccc2cc(CN(CCN(C)C)C(=S)Nc3ccccc3)c(=O)[nH]c12	none
Cc1cccc(NS(=O)(=O)c2cccc(C(=O)N3CCN(c4ccccn4)CC3)c2)c1	TRPC6 inhibitor -10 | TRPC4 sel inh 2 inactive | TRPC4 spec 2.7% | HEK293 MPD ctr 2-1 220% | HEK293 MPD ctr-1 1.3% | TRPC6 block conf 79%
COc1ccc2nc(C)cc(N3CCOCC3)c2c1	TRPC6 inhibitor -12 | HEK293 MPD ctr-2 -428% | HEK293 MPD ctr 2-2 100% | TRPC4 ctr mod -60% | TRPC4/MOR inh 2 67% | TRPC6 block conf 76% | TRPC6 act conf inactive
COC(=O)C1=C(N)OC2=C(C(=O)CC(C)(C)C2)C1c1cc2c(cc1Cl)OCO2 (stereo not given)	TRPC6 inhibitor -9.28 | TRPC4 sel inh 2 34.0% | TRPC4 spec inactive | HEK293 MPD ctr 2-1 inactive | HEK293 MPD ctr-1 inactive | TRPC6 block conf inactive | TRPC6 act conf inactive
Cc1cc(Nc2ccc3c(c2)OCCO3)c2cc(Cl)ccc2n1	TRPC6 inhibitor -5.06 | HEK293 MPD ctr-2 -83.0% | HEK293 MPD ctr 2-2 inactive | TRPC4 ctr mod -16.5% | TRPC4/MOR inh 2 44.0% | TRPC6 block conf inactive | TRPC6 act conf inactive
CCCOC(=O)C1=C(C)NC(=O)NC1c1cc2c(cc1Br)OCO2 (stereo not given)	none
CCN1CCN(CCCNC(=O)c2ccc3c(c2)N(Cc2ccc(C)cc2)CCS3)CC1	TRPC6 inhibitor -5.2 | HEK293 MPD ctr-2 inactive | HEK293 MPD ctr 2-2 inactive | TRPC4 ctr mod inactive | TRPC4/MOR inh 2 74% | TRPC6 block conf 57% | TRPC6 act conf inactive
C=CCn1c(O)c(N=NC(=O)CNC(=O)Cc2ccccc2)c2ccccc21	none
Cc1cccc(N2CCN(C(=O)C3COc4ccccc4O3)CC2)c1C (stereo not given)	TRPC6 inhibitor -5.1 | HEK293 MPD ctr-2 inactive | HEK293 MPD ctr 2-2 inactive | TRPC4 ctr mod inactive | TRPC4/MOR inh 2 inactive | TRPC6 block conf 42%
CCn1cc(C(=O)OCC(=O)N(C)C2CCS(=O)(=O)C2)c(=O)c2ccc(C)nc21 (stereo not given)	TRPC6 inhibitor -5.4 | HEK293 MPD ctr-2 -269% | HEK293 MPD ctr 2-2 inactive | TRPC4 ctr mod -54% | TRPC4/MOR inh 2 inactive | TRPC6 block conf 60% | TRPC6 act conf inactive
CN(C)CCC(=O)N1c2ccccc2Sc2ccc(C(F)(F)F)cc21	TRPC6 inhibitor -6.3 | HEK293 MPD ctr-2 88% | HEK293 MPD ctr 2-2 92% | TRPC4 ctr mod 14% | TRPC4/MOR inh 2 38% | TRPC6 block conf 89%
O=C(Nc1ccc2c(c1)CCC2)c1cc(=O)[nH]c2ccccc12	none
CN(C)CCCN1c2ccccc2Sc2ccc(C(F)(F)F)cc21	TRPC6 inhibitor -7.2 | TRPC4 sel inh 2 70% | TRPC4 spec 1.5% | HEK293 MPD ctr 2-1 inactive | HEK293 MPD ctr-1 inactive | TRPC6 block conf inactive | TRPC6 act conf inactive
O=C(Cc1ccccc1)Oc1coc(CSc2ncccn2)cc1=O	none
CCCCCCCCCCn1ccc(=N)cc1	TRPC6 inhibitor -9.1 | TRPC4 sel inh 2 inactive | TRPC4 spec inactive | HEK293 MPD ctr 2-1 inactive | HEK293 MPD ctr-1 inactive | TRPC6 block conf 56% | TRPC6 act conf inactive
COc1ccc(C(=O)NNC(=S)NC(=O)/C=C/c2cccs2)cc1	none
O=C(NCCCN1CCCC1)c1ccc2c(c1)N(Cc1cccc(Cl)c1)C(=O)c1ccccc1S2=O (stereo not given)	none
Cc1cc(C(C)(C)C)oc1C(=O)OCC(=O)NC1CCCCC1	TRPC6 inhibitor -5.3 | HEK293 MPD ctr-2 inactive | HEK293 MPD ctr 2-2 inactive | TRPC4 ctr mod 26% | TRPC4/MOR inh 2 inactive | TRPC6 block conf 53%
O=C(NCC(=O)N1CCCCCC1)c1ccc(Br)cc1	none
CSCc1ccc(C(=O)Nc2ccc(C(N)=O)cc2)cc1	none (no result: TRPC4 inh)
CCCCN1C=CC(=C2N=c3cccc([N+](=O)[O-])c3=N2)C=C1	TRPC6 inhibitor -5.6 | HEK293 MPD ctr-2 -132% | HEK293 MPD ctr 2-2 78% | TRPC4 ctr mod -20% | TRPC4/MOR inh 2 49% | TRPC6 block conf 58% | TRPC6 act conf inactive
COc1ccc(CCNC(=O)c2cc3c(=O)n4ccccc4nc3n(C3CCCCC3)c2=N)cc1	none
